The entries come from a sample that favours hits as a whole.
HSF-1 act: HSF-1 activators, primary screen, NIH3T3-HGL cells, MG132 stress, luminescence, single point | NIH3T3-HGL HSF-1 luciferase reporter, 8 h; 100% = twice DMSO control signal | activation, % at 9 µM | 1.7% of 300,000 active | AID 504408, 2011;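 active means mean replicate activation of at least 50% with a set share of replicates each reaching 50%; inconclusive means only one of those two conditions met; inactive means mean below 50% and too few replicates reaching it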;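 further: 0% = median of the neutral control wells and 100% = twice that signal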
Hsp70 act: Hsp70 transcriptional activators, primary screen, cell-based, HeLa, Hsp70 promoter luciferase, luminescence, 10 µM; activation, % at 10 µM; HeLa Hsp70 promoter luciferase reporter; scaled: vehicle 0, proteasome-inhibitor control 100%; AID 1203, 2008; 0.04% of 200,000 active;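 active means activation above the mean across all tested compounds plus 3 SD, cutoff set per campaign, cut at about 5.5% in these data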;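 further: 100% = MG132 at 30 µM as the positive control and 0% = DMSO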
L major viab: Leishmania major promastigote growth inhibition, primary screen; Leishmania major promastigotes, resazurin fluorescence viability; inhibition, % at 10 µM; 9% of 200,000 active; AID 1063, 2008; in the data active means inhibition above about 50%;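 further: promastigotes grown with compound for 44 hours at 28 °C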
T cruzi repl: inhibitors of intracellular T. cruzi growth, primary screen, luminescence, NIH3T3 host cells. T. cruzi beta-gal in NIH3T3, 90 h. inhibition, % (concentration not given with the values). 1.4% of 300,000 active. AID 1885, 2009;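 active means mean inhibition across valid replicates above about 55%, limit read from the data; inconclusive means mean below that limit but half or more replicates reach it; inactive means mean below it, under half of replicates reach it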;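 further: signal also drops with host cell toxicity which is not excluded here; 0% = plate median of DMSO wells and 100% = zero luminescence signal; higher percent means less beta-gal luminescence so fewer parasites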
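Assay system: NIH/3T3 fibroblasts plus reporter T. cruzi. Amount: NIH/3T3 cells, 5,000 per well. Buffer or medium: DMEM, 2% fetal bovine serum. Doses: compound pinned at 50 nL/well, DMSO. Schedule: ≥90 h infection period, 3 h prior cell attachment. Signal: luminescent β-galactosidase signal after 60 min lysis. Read-out: parasite load inhibition, %.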
HSF1 inhib: HSF1 inhibitors in luciferase reporter cells, primary screen, cell-based, NIH3T3, luminescence | 0.77% of 300,000 active | NIH3T3-HGL HSE-luciferase, MG132-induced, luminescence 8 h; stronger effect = lower value | activity change, negative = inhibition, % at 7.5 µM (by protocol);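 active means more than half of replicate wells show activity change below -50%, luminescence cut by over half; inconclusive means some wells, but at most half, below -50%; inactive means no replicate well below -50%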;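 further: luciferase reports HSF-1 transcriptional activity via heat shock element; 0% = median of DMSO wells and -100% = zero luminescence signal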
* = called active by the depositor.

How did COc1ccccc1NC(=S)N(CCN1CCCCCC1)Cc1cccs1 do in these assays?
HSF-1 act: 11; Hsp70 act: 0; L major viab: 57*; T cruzi repl: 17; HSF1 inhib: -7

How did Cc1cc(C)cc(N2C(N)=NC(N)=NC2c2ccccc2F)c1 (stereo not given) do in these assays?
HSF-1 act: -1; T cruzi repl: 20; HSF1 inhib: -6

What do the screens show for `O=c1cc(O)sc2ccccc12`?
HSF-1 act: 5; Hsp70 act: 0; L major viab: -3; T cruzi repl: -6; HSF1 inhib: -2

Results for CC(C)(C)OC(=O)N/N=C\C=C\c1ccc2c(c1)OCO2 ?
HSF-1 act: 56*; Hsp70 act: 0; L major viab: 10; T cruzi repl: -14; HSF1 inhib: 35

Results for CC1CCc2c(sc(NC(=O)CSc3ncnc4c3cnn4-c3ccccc3Cl)c2C#N)C1 (stereo not given) ?
HSF-1 act: -46; Hsp70 act: 0; L major viab: 8; T cruzi repl: -21; HSF1 inhib: -31

What do the screens show for `O=C(Nc1ccc2snnc2c1)Nc1cccc2ccccc12`?
HSF-1 act: 13; Hsp70 act: -1; L major viab: 100*; T cruzi repl: 16; HSF1 inhib: 11

How did CN1CCN(CCc2nc3cc(NC(=O)c4ccco4)ccc3n2C)CC1 do in these assays?
HSF-1 act: 20; T cruzi repl: -4; HSF1 inhib: 10

Results for CCc1ccc2c(c1)C1(NN=C(c3cccc4ccccc34)S1)C(=O)N2 (stereo not given) ?
HSF-1 act: 4; Hsp70 act: 0; L major viab: 99*; T cruzi repl: 53; HSF1 inhib: 4

What do the screens show for `Cc1cccc(Nc2nc(-c3ccc(F)c(C)c3)cs2)n1`?
HSF-1 act: 67*; T cruzi repl: 29; HSF1 inhib: 46

What do the screens show for `O=C1/C(=C\c2ccncc2)SC(=S)N1C1CCCCC1`?
HSF-1 act: 14; Hsp70 act: 0; L major viab: 65*; T cruzi repl: -2; HSF1 inhib: -1

Results for c1cc(-c2cccs2)nc(-c2cccs2)c1 ?
HSF-1 act: 21; Hsp70 act: 0; L major viab: -5; T cruzi repl: -3; HSF1 inhib: 11

What do the screens show for `CCC(Sc1nnc(C)c(=O)[nH]1)C(=O)Nc1cccc2ccccc12` (stereo not given)?
HSF-1 act: 7; T cruzi repl: -15; HSF1 inhib: -1

How did CCN1CCN(c2cc(C)c3cc(NC(=S)N4CC(C)CC(C)C4)ccc3n2)CC1 (stereo not given) do in these assays?
HSF-1 act: -47; Hsp70 act: 0; L major viab: 100*; T cruzi repl: 38; HSF1 inhib: -47

Results for CC(=O)Nc1cccc(C(=O)/C=C/c2ccc[nH]2)c1 ?
HSF-1 act: 19; T cruzi repl: -3; HSF1 inhib: 1

What do the screens show for `OCCN1CCN(CCCN2c3ccccc3Sc3ccc(C(F)(F)F)cc32)CC1`?
HSF-1 act: -25; Hsp70 act: 0; L major viab: 87*; T cruzi repl: 18; HSF1 inhib: 3

What do the screens show for `Cc1ccc(CN2C(=O)C(C)Nc3ncnc(N4CCN(c5ccccn5)CC4)c32)cc1` (stereo not given)?
HSF-1 act: -46; T cruzi repl: 15; HSF1 inhib: -30

Results for O=C(O)CNc1nc(-c2ccccc2)nc2c1oc1ccccc12 ?
HSF-1 act: -15; T cruzi repl: 6; HSF1 inhib: -13

What do the screens show for `O=C(Nc1nc(-c2ccccc2)cs1)C1CCCCN1S(=O)(=O)c1ccc(Cl)cc1` (stereo not given)?
HSF-1 act: 13; Hsp70 act: 0; L major viab: 100*; T cruzi repl: 78*; HSF1 inhib: -7

How did Cc1ccccc1NC(=O)COC(=O)CNC(=O)c1sc2ccccc2c1Cl do in these assays?
HSF-1 act: 1; Hsp70 act: 0; L major viab: 87*; T cruzi repl: -9; HSF1 inhib: -5

What do the screens show for `Cc1nnc(SCCn2c(N3CCC(Cc4ccccc4)CC3)nc3c2c(=O)[nH]c(=O)n3C)s1`?
HSF-1 act: -8; T cruzi repl: 26; HSF1 inhib: 10

Results for CC(=O)Nc1ccc(NC(=O)CSc2nnc(C)n2-c2ccccc2)cc1 ?
HSF-1 act: -8; T cruzi repl: 1; HSF1 inhib: -12

Results for C=CCn1c(=O)c(CCC(=O)Nc2ccc(N3CCOCC3)cc2)nc2cc(C(F)(F)F)ccc21 ?
HSF-1 act: -2; T cruzi repl: 10; HSF1 inhib: 4

How did N=c1n(CCN2CCCC2)c2ccccc2n1CC(O)c1ccc(Cl)c(Cl)c1 (stereo not given) do in these assays?
HSF-1 act: -5; Hsp70 act: 0; L major viab: 100*; T cruzi repl: 51; HSF1 inhib: 5

What do the screens show for `CC(=O)Nc1ccc(NC(=O)COC(=O)c2cc(S(=O)(=O)N(C)C)ccc2N2CCCC2)cc1`?
HSF-1 act: 7; T cruzi repl: -1; HSF1 inhib: 1

How did Cc1ccc2c(C)c(C(=O)NCc3ccc(S(N)(=O)=O)cc3)oc2c1 do in these assays?
HSF-1 act: 15; Hsp70 act: 0; L major viab: -5; T cruzi repl: -8; HSF1 inhib: 2

Results for CC1CCc2c(C(=O)Nc3ccc(N4CCOCC4)cc3)csc2C1 (stereo not given) ?
HSF-1 act: -21; Hsp70 act: 0; L major viab: 0; T cruzi repl: 8; HSF1 inhib: -1

Results for CC1(CCc2ccc3c(c2)OCO3)NC(=O)c2ccccc2N1 (stereo not given) ?
HSF-1 act: 21; Hsp70 act: 0; L major viab: 100*; T cruzi repl: -9; HSF1 inhib: 17

What do the screens show for `CCOCCn1c(COc2ccc(C)cc2)nc2ccccc21`?
HSF-1 act: 76*; Hsp70 act: 0; L major viab: 24; T cruzi repl: 15; HSF1 inhib: 47

What do the screens show for `O=S(=O)(/N=C(\c1ccccc1F)N1CCCCC1)c1ccccc1`?
HSF-1 act: 3; Hsp70 act: 0; L major viab: -2; T cruzi repl: -4; HSF1 inhib: 6

How did COc1ccc(CCNC(=O)CCC(=O)Nc2ccc3nc(N4CCN(C)CC4)cc(C)c3c2)cc1OC do in these assays?
HSF-1 act: 0; Hsp70 act: 0; L major viab: -3; T cruzi repl: 29; HSF1 inhib: 2

How did O=C(c1ccccc1)C(c1ccccc1)c1ccccc1 do in these assays?
HSF-1 act: 16; T cruzi repl: 6; HSF1 inhib: 0

What do the screens show for `CC(C)(C)n1nnnc1C(c1ccc(C(F)(F)F)cc1)N(Cc1ccc(F)cc1)Cc1ccco1` (stereo not given)?
HSF-1 act: -8; Hsp70 act: 0; L major viab: 77*; T cruzi repl: 14; HSF1 inhib: -9

How did C=C(C)c1sc(-c2ccccc2)nc1C do in these assays?
HSF-1 act: -17; T cruzi repl: 3; HSF1 inhib: -2

Results for O=C(O)c1ccc(/C=C(\c2nc3ccccc3[nH]2)c2nc3ccccc3s2)cc1 ?
HSF-1 act: 22; T cruzi repl: -5; HSF1 inhib: 15

Results for Cc1nn(Cc2ccc(C(=O)Nc3ccc(C(=O)OC(C)C)cc3)o2)c(C)c1Cl ?
HSF-1 act: -7; Hsp70 act: 0; L major viab: 35; T cruzi repl: 55*; HSF1 inhib: -12

Screens as filed in PubChem.
